# In publication PMC3514014 (Molecular and biochemical parasitology, 2010):
# Where a SMILES comes first, the peptide text is derived from it. Where no end group is shown, it is not given here. The star is where a group is joined. ACC = NC(=O)Cc1cc(=O)oc2cc(N*)ccc12; AMC = Cc1cc(=O)oc2cc(N*)ccc12
# How the values were obtained:
# native DPAP1 (nDPAP1) [1] = target: T1, native DPAP1 (nDPAP1) (Plasmodium falciparum, UniProt Q8IIJ9); assay type: biochemical; conditions: for hydrolysis of the substrate: native DPAP1, concentrations up to 500 μM; for kcat: nDPAP1, 25 °C, pH 6.0, 30 mM chloride, mean ± SD, triplicate, NH = no hydrolysis
# T1 sequence (Q8IIJ9 28-209 limits assumed): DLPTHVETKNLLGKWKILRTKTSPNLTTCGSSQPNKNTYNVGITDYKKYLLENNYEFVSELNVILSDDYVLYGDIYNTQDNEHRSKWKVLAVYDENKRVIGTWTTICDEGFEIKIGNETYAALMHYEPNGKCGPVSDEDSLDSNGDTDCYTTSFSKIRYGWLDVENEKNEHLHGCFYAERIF
# T1 sequence (Q8IIJ9 370-599 limits assumed): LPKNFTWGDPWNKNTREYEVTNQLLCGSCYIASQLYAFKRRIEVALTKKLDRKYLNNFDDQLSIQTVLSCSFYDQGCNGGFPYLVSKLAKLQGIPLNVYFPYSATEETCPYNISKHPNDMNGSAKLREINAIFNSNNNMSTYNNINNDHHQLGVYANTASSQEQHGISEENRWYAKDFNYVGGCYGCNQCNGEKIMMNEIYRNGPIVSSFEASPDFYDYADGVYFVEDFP
# T1 sequence (Q8IIJ9 600-700 limits assumed): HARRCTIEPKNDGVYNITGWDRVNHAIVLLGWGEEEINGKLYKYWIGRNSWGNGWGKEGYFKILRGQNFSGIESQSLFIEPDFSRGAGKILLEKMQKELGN
# [2] = target: T2, recombinant DPAP1 (rDPAP1) (Plasmodium falciparum, UniProt Q8IIJ9); assay type: biochemical; conditions: for hydrolysis of the substrate: recombinant DPAP1, concentrations up to 500 μM; for Km / kcat: rDPAP1, 25 °C, pH 6.0, 30 mM chloride, mean ± SD, triplicate, NH = no hydrolysis
# T2 sequence (Q8IIJ9 28-209 limits assumed): T1 sequence (Q8IIJ9 28-209 limits assumed)
# T2 sequence (Q8IIJ9 370-599 limits assumed): T1 sequence (Q8IIJ9 370-599 limits assumed)
# T2 sequence (Q8IIJ9 600-700 limits assumed): T1 sequence (Q8IIJ9 600-700 limits assumed)
# [3] = system: recombinant human cathepsin C; assay type: biochemical; conditions: for Km / kcat: 25 °C, pH 6.0, 30 mM chloride, mean ± SD, triplicate
# [4] = target: T2, recombinant DPAP1 (rDPAP1); assay: Inhibition of recombinant DPAP1; assay type: biochemical
# In short: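 Recombinant E. coli-expressed DPAP1-His6, activated by TEV cleavage, at 0.8 nM. Run at 25 °C in 50 mM sodium MES pH 6.0 with 2 mM dithiothreitol and 1 mM EDTA, total chloride held at 30 mM with NaCl. Fluorogenic release read against an AMC standard, in triplicate. Rates taken from linear progress-curve segments after ~15 min lag; Ki by Dixon method.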
# cathepsin C [5] = conditions: cited from earlier work
# native DPAP1 (nDPAP1) [6] = target: T1, native DPAP1 (nDPAP1); assay: Inhibition of native DPAP1; assay type: biochemical; conditions: Fig. 4 and Fig. S4, stated in words
# cathepsin C [7] = assay: Inhibition of cathepsin C under the DPAP1 assay conditions; assay type: biochemical, human; conditions: assay conditions used for DPAP1
# cathepsin C [8] = conditions: cited from earlier work; remark: listed apart in the source
# [9] = recombinant DPAP1, Fig. 4 and Fig. S4, stated in words
compound,measurement,setting,value
N=C(N)NCCC[C@H](NC(=O)[C@@H](N)Cc1ccccc1)C(=O)Nc1ccc2c(CC(N)=O)cc(=O)oc2c1 [Phe-Arg-ACC] (H-Phe-Arg-{ACC}),hydrolysis of the substrate,native DPAP1 (nDPAP1) [1],no hydrolysis was observed
same,hydrolysis of the substrate,[2],no hydrolysis was observed
same,kinetic behaviour as substrate,[3]; Fig. S3,substrate inhibition was observed
same,mode of inhibition,"[4]; rDPAP1, hydrolysis of Pro-Arg-AMC, Dixon analysis",purely competitive
same,Ki,"[4]; rDPAP1, inhibition of hydrolysis of Pro-Arg-AMC, Dixon analysis",2200 nM
Arg-Arg-{ACC},hydrolysis of the substrate,native DPAP1 (nDPAP1) [1],no hydrolysis was observed
same,hydrolysis of the substrate,[2],no hydrolysis was observed
N[C@@H](Cc1ccccc1)C(=O)N[C@@H](Cc1ccccc1)C(=O)O [L-Phe-L-Phe] (H-Phe-Phe-OH),inhibition of cathepsin C,cathepsin C [5],competitively inhibited
"CC[C@H](N)C(=O)NNC(=O)N[C@@H](CCc1ccccc1)C(=O)N[C@@H](C)Cc1cccc(F)c1 [compound 1, 1-(2S-2-aminobutanoyl)-4-{2S-N-[2S-3-(m-fluorophenyl)propan-2-yl-amide]-4-phenylbutan-2-yl-amide}semicarbazide]",Ki,native DPAP1 (nDPAP1) [6],sub-nanomolar
same,Ki,[4]; [9],sub-nanomolar
same,type of inhibition,cathepsin C [7],"slow, tight-binding inhibitor"
CC(C)[C@H](N)C(=O)N[C@@H](CCCNC(=N)N)C(=O)Nc1ccc2c(CC(N)=O)cc(=O)oc2c1 [Val-Arg-ACC] (H-Val-Arg-{ACC}),kcat,native DPAP1 (nDPAP1) [1],3.5 ± 0.1 s⁻¹
same,Km,[2],20 ± 1 µM
same,kcat,[2],0.72 ± 0.02 s⁻¹
same,Km,[3],51 ± 8 µM
same,kcat,[3],180 ± 10 s⁻¹
Cc1cc(=O)oc2cc(NC(=O)[C@H](CCCN=C(N)N)NC(=O)[C@@H](N)CCCN=C(N)N)ccc12 [Arg-Arg-AMC] (H-Arg-Arg-{AMC}),turnover of the substrate,[3],no turnover
CC[C@H](C)[C@H](N)C(=O)N[C@@H](CCCNC(=N)N)C(=O)Nc1ccc2c(CC(N)=O)cc(=O)oc2c1 [Ile-Arg-ACC],Km,[2],3.9 ± 0.2 µM
same,kcat,[2],0.072 ± 0.003 s⁻¹
same,Km,[3],28 ± 2 µM
same,kcat,[3],17 ± 1 s⁻¹
NC(Cc1ccccc1)C(=O)NCC(=O)O (racemic) [DL-Phe-Gly],inhibition of cathepsin C,cathepsin C [5],competitively inhibited
NC(=O)[C@@H](N)Cc1ccccc1 [phenylalaninamide],inhibition of cathepsin C,cathepsin C [5],competitively inhibited
"CC[C@H](N)C(=O)NC(C#N)Cc1ccccc1 (stereo partly shown) [compound 2, S-2-aminobutyryl-phenylalanine-nitrile]",Ki,native DPAP1 (nDPAP1) [6],single-digit nanomolar
same,Ki,[4]; [9],single-digit nanomolar
Cc1cc(=O)oc2cc(NC(=O)[C@H](CCCN=C(N)N)NC(=O)[C@@H]3CCCN3)ccc12 [Pro-Arg-AMC] (H-Pro-Arg-{AMC}),kcat,native DPAP1 (nDPAP1) [1],6.2 ± 0.4 s⁻¹
same,Km,[2],79 ± 2 µM
same,kcat,[2],1.8 ± 0.1 s⁻¹
same,Km,[3],130 ± 10 µM
same,kcat,[3],490 ± 10 s⁻¹
Cc1cc(=O)oc2cc(NC(=O)C(Cc3ccccc3)NC(=O)C(N)C(C)C)ccc12 (stereo not drawn) [Val-Phe-AMC] (H-Val-Phe-{AMC}; configuration not given here),increase in kcat/Km relative to Pro-Phe-AMC,cathepsin C [8],10 fold
